The target of assay [1] is T1, Muscarinic acetylcholine receptor M2 (Rattus norvegicus, UniProt P10980).
T1 sequence (P10980 whole entry): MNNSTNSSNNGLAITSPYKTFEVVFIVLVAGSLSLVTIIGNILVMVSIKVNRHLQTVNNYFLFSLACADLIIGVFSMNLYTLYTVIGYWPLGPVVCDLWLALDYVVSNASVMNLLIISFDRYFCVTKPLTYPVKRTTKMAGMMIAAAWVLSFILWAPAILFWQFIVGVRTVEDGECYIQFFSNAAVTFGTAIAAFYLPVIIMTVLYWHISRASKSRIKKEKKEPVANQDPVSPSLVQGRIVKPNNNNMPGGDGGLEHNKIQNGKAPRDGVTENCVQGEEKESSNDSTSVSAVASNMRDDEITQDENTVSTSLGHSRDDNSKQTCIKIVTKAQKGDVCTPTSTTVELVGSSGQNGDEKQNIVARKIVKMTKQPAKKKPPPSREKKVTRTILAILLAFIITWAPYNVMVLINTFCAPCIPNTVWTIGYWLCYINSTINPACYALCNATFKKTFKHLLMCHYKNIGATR
The assay can be described thus: Inhibition of [3H]- Oxo-M binding at Muscarinic acetylcholine receptor M2 in rat brain membranes. The assay is classed as cell membranes. In short, it runs like this:
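Rat cortex homogenized in 20 mM HEPES pH 7.4 and centrifuged at 40000g. Membranes incubated 60 min at room temperature with 1 nM (final) [³H]oxotremorine-M and compound. Separated on PEI-soaked GF/C filters and counted by scintillation. Nonspecific binding defined with 10 μM arecoline. Value reported as IC50.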

For assay [2], the target named is T2, Muscarinic acetylcholine receptor M2 (Homo sapiens) (UniProt P08172).
T2 sequence (whole entry): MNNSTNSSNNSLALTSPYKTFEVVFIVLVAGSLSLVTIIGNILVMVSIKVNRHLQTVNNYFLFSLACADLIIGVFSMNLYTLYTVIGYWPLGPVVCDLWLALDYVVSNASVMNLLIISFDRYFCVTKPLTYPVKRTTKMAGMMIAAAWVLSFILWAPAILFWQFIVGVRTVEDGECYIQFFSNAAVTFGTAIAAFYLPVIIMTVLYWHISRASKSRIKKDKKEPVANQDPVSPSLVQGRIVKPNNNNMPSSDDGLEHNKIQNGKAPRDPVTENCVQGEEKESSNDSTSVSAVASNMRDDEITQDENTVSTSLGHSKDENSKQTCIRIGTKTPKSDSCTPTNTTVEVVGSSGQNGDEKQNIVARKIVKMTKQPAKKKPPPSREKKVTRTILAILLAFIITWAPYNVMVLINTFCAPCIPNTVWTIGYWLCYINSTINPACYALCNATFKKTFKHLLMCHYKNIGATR
In words: Compound was tested for its potency at Muscarinic acetylcholine receptor M2 by inhibiting forskolin induced c-AMP formation in CHO-M2 cells expressing human M2 receptor. The assay is classed as functional, cell-based. Summed up:
(§1)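 Human M2 receptor plasmid transfected into CHO cells […], cultured in DMEM/10% FBS with 1 μM atropine and 1 μM methotrexate; atropine-free medium overnight before assay. Cells detached with PBS + 1 mM EDTA, washed into DMEM + 20 mM HEPES pH 7.4 + 0.5 mM IBMX, preincubated 30 min at 0 °C. Forskolin 10 μM final, 10 min at 37 °C; ethanol stop; cAMP by radioimmunoassay.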

Assay [3] in a line: Ratio of EC50(CHO-M2) and EC50(A9L-M1). The assay is classed as functional. In short, it runs like this:
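Ratio of EC50 for inhibition of forskolin-stimulated cAMP in human-M2 CHO cells to EC50 for PI hydrolysis in A9L-M1 cells, both measured in this work.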

Assay [4] concerns the target T3, Muscarinic acetylcholine receptor M1 (Homo sapiens, UniProt P11229).
T3 sequence (P11229 whole entry): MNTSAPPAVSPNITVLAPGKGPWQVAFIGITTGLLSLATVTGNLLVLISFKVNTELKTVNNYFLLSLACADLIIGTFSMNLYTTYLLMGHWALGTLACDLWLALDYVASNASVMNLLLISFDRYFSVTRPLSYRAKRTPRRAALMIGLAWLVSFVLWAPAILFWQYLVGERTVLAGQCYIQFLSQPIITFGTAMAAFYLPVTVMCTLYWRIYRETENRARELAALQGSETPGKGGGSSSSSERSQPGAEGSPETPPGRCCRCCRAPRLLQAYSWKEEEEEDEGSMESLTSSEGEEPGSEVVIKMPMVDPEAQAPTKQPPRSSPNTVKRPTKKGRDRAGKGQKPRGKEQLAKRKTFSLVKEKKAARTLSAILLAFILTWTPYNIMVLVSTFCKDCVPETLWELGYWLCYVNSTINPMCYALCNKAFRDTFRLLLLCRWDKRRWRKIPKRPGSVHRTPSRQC
The assay can be described thus: Stimulation of phosphoinositol hydrolysis in the mouse fibroblast cell line A9L-M1 expressing Muscarinic acetylcholine receptor M1. The assay is classed as functional, cell-based.

Assay [5] addresses T2, Muscarinic acetylcholine receptor M2 (Homo sapiens). The assay can be described thus: Inhibition of forskolin induced c-AMP formation in CHO-M2 cells expressing human M2 receptor. The assay is classed as functional, cell-based. Summed up:
(§2)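 CHO cells transfected with human M2 receptor plasmid and cultured with atropine and methotrexate; atropine withdrawn overnight. Cells detached with PBS/1 mM EDTA, then preincubated 30 min at 0 °C in DMEM/20 mM HEPES pH 7.4 with 0.5 mM IBMX. Compound added and 10 μM forskolin (final) started a 10 min, 37 °C incubation, stopped with ice-cold ethanol. cAMP measured by radioimmunoassay.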

Assay [6] addresses T4, Muscarinic acetylcholine receptor M2 (Homo sapiens, UniProt P08172).
T4 sequence (P08172 whole entry): T2 sequence (whole entry)
In words: Compound was tested for its potency at M-2 receptor by inhibiting forskolin induced c-AMP formation in CHO-M2 cells human M2 receptor. The assay is classed as functional, cell-based. In short, it runs like this:
as §2

Assay [7] deals with T2, Muscarinic acetylcholine receptor M2 (Homo sapiens). In words: Compound was tested for its potency towards Muscarinic acetylcholine receptor M2 by inhibiting forskolin induced c-AMP formation in CHO-M2 cells expressing human Muscarinic acetylcholine receptor M2 receptor. The assay is classed as functional, cell-based. Summed up:
as §2

The target in assay [8] is T3, Muscarinic acetylcholine receptor M1. In words: (§3) Compound was tested for its ability to stimulate phosphoinositol (PI) hydrolysis in the mouse fibroblast cell line A9L-M1 expressing Muscarinic acetylcholine receptor M1 (100 uM concentration). The class given is functional, cell-based. Summed up: (§4)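 A9L mouse fibroblasts stably expressing M1, grown to confluence in DMEM/10% FCS with 1.3 μCi/mL [³H]inositol for 48 h, detached with trypsin and resuspended in HEPES/LiCl buffer (LiCl 10 mM, pH 7.4). Cells incubated 45 min at 37 °C with compound up to 100 μM. Total [³H]inositol phosphates separated by ion exchange and counted.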

In assay [9] the target is T5, Muscarinic acetylcholine receptor M1 (Homo sapiens) (UniProt P11229).
T5 sequence (whole entry): T3 sequence (P11229 whole entry)
The description is as §3. The class given is functional, cell-based. In short, it runs like this: as §4

For assay [10], the target named is T1, Muscarinic acetylcholine receptor M2. In words: In vitro Muscarinic acetylcholine receptor M2 binding was evaluated in rat brain membranes by using [3H]- Oxo-M. The assay is classed as cell membranes. Summed up:
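Rat cortex homogenized in 20 mM Hepes pH 7.4 and spun 10 min at 40000g; pellet resuspended and incubated with [3H]oxotremorine-M (1 nM final) plus test drug for 60 min at room temperature. Bound and free separated by vacuum filtration on PEI-presoaked GF/C filters, then scintillation counting.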

Assay [11] concerns the target T4, Muscarinic acetylcholine receptor M2. The assay can be described thus: Compound was tested for its potency towards Muscarinic acetylcholine receptor M2 by inhibiting forskolin induced c-AMP formation in CHO-M2 cells. The class given is functional, cell-based. Summed up:
as §1

Consider 20 molecules from ChEMBL document CHEMBL1132230, “1-(1,2,5-Thiadiazol-4-yl)-4-azatricyclo[2.2.1.0(2,6)]heptanes as new potent muscarinic M1 agonists: structure-activity relationship for 3-aryl-2-propyn-1-yloxy and 3-aryl-2-propyn-1-ylthio derivatives” (J Med Chem, 1999).

On to `C(#Cc1ccccc1)COc1nsnc1C12CN3CC1C2C3`, for which the IC50 – broadly, the concentration that gives 50% inhibition – in assay [1] came out at 16 nM. This molecule registered a Max in [2] of 99%. In assay [3], the Ratio turned out to be 11.

In assay [1], `Fc1cc(Cl)cc(C#CCSc2nsnc2C23CN4CC2C3C4)c1` showed an IC50 of 142 nM. Further, the 50% effective concentration (EC50) (as a rule, the concentration at which the effect is half-maximal) came to 46 nM in assay [4] and 763 nM in assay [6]. In addition, the Max in assay [5] came out at 90%. Also, in [3], the Ratio is 17.

The molecule `Fc1ccc(C#CCOc2nsnc2C23CN4CC2C3C4)cc1` had an IC50 in assay [1] of 10 nM. Also, the values for the EC50 in assay [4] and in [6] were 71 nM and 791 nM, respectively. In [5], the Max was 109%. Also, in assay [3], the Ratio stood at 11.

`Clc1ccc(C#CCSc2nsnc2C23CN4CC2C3C4)cc1` showed an IC50 in assay [1] of 242 nM. Further, the EC50 in assay [4] amounted to 107 nM; in assay [6], 80 nM. The molecule further yielded a Max in assay [5] of 76%. In addition, the Ratio in assay [3] was found to be 1.

Regarding `C[N+](C)(C)CCOC(N)=O`, in assay [7], the Max is 100%.

Take `Fc1cccc(C#CCOc2nsnc2C23CN4CC2C3C4)c1`: the half-maximal inhibitory concentration (IC50) in assay [1] was determined as 21 nM. Further, the EC50 in [8] came to 4.9 nM; in assay [6], 683 nM. This molecule had a Max in assay [9] of 91%. In [3], the Ratio came to 139.

In assay [1], `Fc1cc(Cl)cc(C#CCOc2nsnc2C23CN4CC2C3C4)c1` showed an IC50 of 92 nM. Also, the values for the EC50 in [4] and in [6] were 110 nM and 1480 nM, respectively. The molecule further came in with a Max in assay [5] of 76%. Also, in assay [3], the Ratio came to 13.

Regarding `Fc1cc(F)cc(C#CCSc2nsnc2C23CN4CC2C3C4)c1`, the IC50 in assay [1] worked out at 28 nM. Moreover, the values for the 50% effective concentration (EC50) in [4] and in [6] were 7.6 nM and 1660 nM, respectively. The Max in [5] worked out at 79%. For the same molecule, the Ratio in assay [3] worked out at 218.

Molecule `Fc1cccc(C#CCSc2nsnc2C23CN4CC2C3C4)c1` gave an IC50 in assay [1] of 26 nM. Besides, the EC50 in assay [4] was determined as 2.5 nM; in assay [6], 904 nM. For the same molecule, the Max in [5] was 106%. The Ratio in [3] worked out at 362.

In turn, `C(#Cc1ccccc1)CSc1nsnc1C12CN3CC1C2C3` showed an IC50 in [1] of 27 nM. Moreover, the EC50 in assay [4] was found to be 61.9 nM; in assay [6], 853 nM. Besides, the Max in assay [5] is 106%. Also, the Ratio in [3] was determined as 14.

As to `CCCCCCOc1nsnc1C1=CCCN(C)C1` [XANOMELINE], the IC50 in [10] is 16 nM. This molecule displayed a Max in assay [7] of 82%.

In the case of `COc1cccc(C#CCO/N=C2\CN3CCC2C3)c1` (stereo not given), the EC50 in [11] stood at 26700 nM; in assay [4] it was 7120 nM. The IC50 in [10] came to 150 nM. This molecule yielded a Max in [7] of 89%. Besides, the Ratio in [3] was determined as 4.

Take `Clc1cccc(C#CCSc2nsnc2C23CN4CC2C3C4)c1`: in assay [1], the IC50 was 49 nM. Further, the 50% effective concentration (EC50) in assay [4] came out at 9 nM; in assay [6] it was 673 nM. In assay [5], this molecule displayed a Max of 96%. Also, the Ratio in assay [3] was determined as 74.

`Clc1ccc(C#CCOc2nsnc2C23CN4CC2C3C4)cc1` showed an IC50 in assay [1] of 63 nM. Besides, the Max in assay [5] was 102%. Besides, in assay [6], the midpoint of the response, the EC50, lay at 1210 nM.

For the molecule `Fc1cc(F)cc(C#CCOc2nsnc2C23CN4CC2C3C4)c1`, the IC50 in assay [1] amounted to 30 nM. Also, the EC50 in assay [4] was 20.2 nM; in assay [6], 2690 nM. This molecule also came in with a Max in assay [5] of 68%. The Ratio in assay [3] was found to be 133.

The molecule `Clc1cccc(C#CCOc2nsnc2C23CN4CC2C3C4)c1` registered an IC50 in assay [1] of 47 nM. For the same molecule, the 50% effective concentration (EC50) in assay [4] came to 10.5 nM; in [6], 2280 nM. In [5], this molecule showed a Max of 101%. Further, the Ratio in assay [3] amounted to 217.

Molecule `Clc1cc(Cl)cc(C#CCOc2nsnc2C23CN4CC2C3C4)c1` showed an IC50 in [1] of 1690 nM. In addition, it took 1200 nM to reach a half-maximal effect in [4] (EC50). For the same molecule, the Max in [5] is 23%.

In assay [1], `CN1CCC=C(c2nsnc2OCC#Cc2ccccc2)C1` showed an IC50 of 14 nM. Besides, the Max in [5] came out at 115%. Further, in [3], the Ratio is 2.

In assay [1], `Clc1cc(Cl)cc(C#CCSc2nsnc2C23CN4CC2C3C4)c1` gave an IC50 of 788 nM. The EC50 is 1810 nM in assay [4] and 528 nM in [6]. The Max in assay [5] was found to be 84%. Besides, the Ratio in assay [3] was 0.3.

Take `Fc1ccc(C#CCSc2nsnc2C23CN4CC2C3C4)cc1`: the IC50 in assay [1] amounted to 20 nM. The EC50 was 4.5 nM in assay [4] and 83 nM in [6]. In addition, in assay [5], the Max was determined as 88%. Besides, the Ratio in assay [3] worked out at 18.
